Assay results: ChEMBL document CHEMBL1147016, “Vasorelaxant activity of phthalazinones and related compounds” (Bioorg Med Chem Lett, 2006)

Assays:
[1] = target: T1, Alpha-1D adrenergic receptor (Rattus norvegicus) (UniProt P23944); test: Inhibition of phenylephrine-stimulated Wistar rat aorta contraction at 100 uM; format: functional, tissue-based; design: scale not given: the % may be the effect or the level left
T1 sequence (whole entry): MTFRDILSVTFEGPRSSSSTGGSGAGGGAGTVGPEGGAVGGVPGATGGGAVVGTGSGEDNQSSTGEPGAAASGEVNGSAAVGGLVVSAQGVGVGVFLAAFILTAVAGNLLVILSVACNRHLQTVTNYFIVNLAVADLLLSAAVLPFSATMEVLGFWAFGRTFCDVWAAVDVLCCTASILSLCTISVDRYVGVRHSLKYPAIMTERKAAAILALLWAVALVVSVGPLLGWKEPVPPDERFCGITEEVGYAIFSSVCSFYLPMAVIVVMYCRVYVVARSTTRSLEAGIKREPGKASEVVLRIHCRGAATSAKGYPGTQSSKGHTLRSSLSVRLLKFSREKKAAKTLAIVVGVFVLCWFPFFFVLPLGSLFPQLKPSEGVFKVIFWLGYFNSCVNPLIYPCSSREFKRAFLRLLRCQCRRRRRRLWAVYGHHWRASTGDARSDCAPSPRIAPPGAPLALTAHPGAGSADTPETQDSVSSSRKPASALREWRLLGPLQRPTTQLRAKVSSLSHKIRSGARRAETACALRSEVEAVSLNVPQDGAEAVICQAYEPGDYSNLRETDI
How it was run: (§1)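 Isolated rat aorta rings equilibrated 1 h at 2 g resting tension in Krebs solution, changed periodically. Contracted with 10^-5 M phenylephrine; at steady maximal contraction compounds added progressively over 30 min up to 10^-5 M or 10^-4 M. Responses read after 30 min as % relaxation of PE contraction; EC50 calculated when relaxation exceeded 60%.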

[2] = target: T2, Alpha-1D adrenergic receptor (Rattus norvegicus, UniProt P23944); test: Vasorelaxation of phenylephrine-stimulated Wistar rat aorta contraction; format: functional, tissue-based; how it was run: as §1
T2 sequence (P23944 whole entry): T1 sequence (whole entry)

[3] = target: T3, Alpha-1A adrenergic receptor (Rattus norvegicus) (UniProt P43140); test: Affinity to Adrenergic alpha-1A receptor in Wistar rat vas deferens; format: tissue-based
T3 sequence (whole entry): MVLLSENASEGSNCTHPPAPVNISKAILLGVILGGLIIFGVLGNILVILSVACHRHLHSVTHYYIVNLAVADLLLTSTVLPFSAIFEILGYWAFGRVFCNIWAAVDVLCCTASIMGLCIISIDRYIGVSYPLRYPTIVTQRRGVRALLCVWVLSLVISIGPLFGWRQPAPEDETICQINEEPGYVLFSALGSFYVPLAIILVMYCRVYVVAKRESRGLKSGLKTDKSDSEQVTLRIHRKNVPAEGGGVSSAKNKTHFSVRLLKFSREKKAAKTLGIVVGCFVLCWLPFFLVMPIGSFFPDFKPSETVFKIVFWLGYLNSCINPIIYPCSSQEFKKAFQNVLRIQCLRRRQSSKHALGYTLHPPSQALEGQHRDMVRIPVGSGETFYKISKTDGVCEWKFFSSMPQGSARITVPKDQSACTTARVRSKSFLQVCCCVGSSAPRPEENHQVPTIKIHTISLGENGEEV
How it was run: (§2)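 Wistar rat vas deferens cleaned of connective tissue, held in Krebs–Henseleit at 37 °C, 95% O2–5% CO2, 1 g resting tension. Control noradrenaline concentration–response curve obtained, tissue then equilibrated with a fixed compound concentration for at least 30 min before a second NA curve. Time-matched controls; responses as % of control maximum; means ± SE.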

[4] = target: T1, Alpha-1D adrenergic receptor (Rattus norvegicus); test: Inhibition of phenylephrine-stimulated Wistar rat aorta contraction at 10 uM; format: functional, tissue-based; design: scale not given: the % may be the effect or the level left; how it was run: as §1
[5] = target: T3, Alpha-1A adrenergic receptor (Rattus norvegicus); test: Inhibition of noradrenaline-stimulated Wistar rat vas deferens contraction at 1 uM; format: functional; how it was run: as §2
[6] = target: T3, Alpha-1A adrenergic receptor (Rattus norvegicus); test: Inhibition of noradrenaline-stimulated Wistar rat vas deferens contraction at 10 uM; format: functional; how it was run: as §2
[7] = target: T4, Alpha-1A adrenergic receptor (Rattus norvegicus, UniProt P43140); test: Vasorelaxation of noradrenaline-stimulated Wistar rat vas deferens contraction; format: functional, tissue-based; how it was run: as §2
T4 sequence (P43140 whole entry): T3 sequence (whole entry)

[8] = target: T5, Alpha-1B adrenergic receptor (Rattus norvegicus) (UniProt P15823); test: Affinity to Adrenergic alpha-1B receptor in Wistar rat spleen; format: tissue-based
T5 sequence (whole entry): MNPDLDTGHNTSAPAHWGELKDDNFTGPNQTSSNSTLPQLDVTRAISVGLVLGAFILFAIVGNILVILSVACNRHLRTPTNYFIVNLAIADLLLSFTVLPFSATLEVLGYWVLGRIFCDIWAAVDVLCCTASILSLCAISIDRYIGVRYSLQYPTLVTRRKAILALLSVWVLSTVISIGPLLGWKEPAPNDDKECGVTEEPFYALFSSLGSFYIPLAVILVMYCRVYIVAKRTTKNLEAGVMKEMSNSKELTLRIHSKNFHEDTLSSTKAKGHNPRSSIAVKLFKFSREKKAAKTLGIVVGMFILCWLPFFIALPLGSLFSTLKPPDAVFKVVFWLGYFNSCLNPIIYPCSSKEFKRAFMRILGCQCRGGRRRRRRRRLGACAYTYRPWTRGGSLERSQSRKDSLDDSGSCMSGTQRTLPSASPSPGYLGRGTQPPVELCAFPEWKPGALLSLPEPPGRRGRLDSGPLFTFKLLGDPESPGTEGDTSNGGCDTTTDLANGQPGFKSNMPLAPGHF
How it was run: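 Longitudinal rat spleen strips at 1 g tension in Krebs, 37 °C. After stabilisation, single 10^-4 M phenylephrine dose, washout, then PE dose–response curves on two separate strips, control and after 30 min incubation with compound. Values as % of the first PE response.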

[9] = target: T1, Alpha-1D adrenergic receptor (Rattus norvegicus); test: Affinity to Adrenergic Alpha-1D receptor in Wistar rat aorta; format: tissue-based
How it was run: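 Rat aorta rings stabilised, then cumulative vasoconstrictor additions until plateau; contraction as % of control response. Protocol repeated after 30 min compound incubation.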

SMILES | EC50 [2] | Activity [4] | other results
COc1ccc(Cc2nnc(O)c3ccccc23)cc1 | > 10 µM |  | Activity [1]: 39.3%
C=CCn1nc(Cc2ccc(SC)cc2)c2ccccc2c1=O | > 100 µM |  | 
COc1ccc(Cc2nn(C)c(=O)c3ccccc23)cc1 | < 100 µM |  | Activity [1]: 61.6%
CSc1ccc(Cc2nn(-c3ccc(Br)cc3)c(=O)c3ccccc23)cc1 | > 100 µM |  | 
CSc1ccc(Cc2n[nH]c(=O)c3ccccc23)cc1 | 5.5 µM |  | 
Cn1nc(Cc2ccccc2)c2ccccc2c1=O | ≤ 10 µM | 55.7% | pD'2 [3]: 5.8; inhibition [5]: 36.6%; inhibition [6]: 98.8%; EC50 [7]: 1.5 µM
O=c1[nH]nc(Cc2ccc(Cl)cc2)c2ccccc12 | 0.79 µM |  | EC50 [7]: 3.9 µM
Oc1nnc(Cc2ccccc2Cl)c2ccccc12 | 1.9 µM | 76.3% | 
Cn1nc(Cc2cccc3ccccc23)c2ccccc2c1=O | 14 µM | 39.8% | 
CCn1nc(Cc2ccc(Cl)cc2)c2ccccc2c1=O | 1.3 µM |  | 
COc1ccc(CCc2cc(O)cc(OC)c2C(=O)N2CCCCC2)cc1 |  |  | Activity [1]: 51%
COc1ccc(Cc2nn(C)c(=O)c3ccccc23)cc1OC | 2.2 µM | 67.7% | 
CSc1ccc(Cc2nn(C)c(=O)c3ccccc23)cc1 | 0.93 µM | 87.2% | 
Cn1nc(Cc2ccc(Cl)c(Cl)c2)c2ccccc2c1=O | 4.9 µM | 60.3% | 
CCn1nc(Cc2ccc(OC)c(OC)c2)c2ccccc2c1=O | 5.3 µM |  | 
Oc1nnc(Cc2ccc3c(c2)OCO3)c2ccccc12 | 2.9 µM | 86.7% | pD'2 [3]: 5.5; inhibition [5]: 24.3%; inhibition [6]: 78.8%; EC50 [7]: 3 µM
Cn1nc(Cc2ccc3c(c2)OCO3)c2ccccc2c1=O | 0.93 µM | 90.2% | 
Oc1nnc(Cc2ccc(Cl)cc2Cl)c2ccccc12 | < 10 µM | 61.3% | 
COc1ccc(Cc2nn(C(C)(C)C)c(=O)c3ccccc23)cc1OC | 10 µM |  | 
COc1cc(Cc2nnc(O)c3ccccc23)cc(OC)c1OC | > 100 µM |  | Activity [1]: 34.3%
CC(C)(C)n1nc(Cc2ccc(Cl)cc2)c2ccccc2c1=O | > 100 µM |  | 
COc1ccc(C(=O)C(=O)c2ccccc2C(=O)N2CCCCC2)cc1OC |  | 70% | 
COc1ccc(CCc2cc(O)cc(OC)c2C(=O)O)cc1 |  |  | Activity [1]: 34%
O=c1c2ccccc2c(Cc2ccc(Cl)cc2)nn1-c1ccccc1 | > 100 µM |  | 
OC1(Cc2ccc3c(c2)OCO3)c2ccccc2C2=NCCN21 (stereo unspecified) |  | 47% | 
O=c1[nH]nc(Cc2ccccc2)c2ccccc12 | ≤ 10 µM | 53% | 

SMILES | EC50 [2] | Activity [4] | other results
CCn1nc(Cc2ccc(SC)cc2)c2ccccc2c1=O | > 100 µM |  | 
O=c1c2ccccc2c(Cc2ccc(Cl)cc2)nn1-c1ccc([N+](=O)[O-])cc1 | 29 µM |  | 
COc1ccc(CC(=O)c2ccccc2C(=O)N2CCCCC2)cc1OC |  | 30% | 
Oc1nnc(Cc2ccc3ccccc3c2)c2ccccc12 | > 10 µM | 43.9% | 
COc1ccc(Cc2nn(-c3ccc([N+](=O)[O-])cc3)c(=O)c3ccccc23)cc1OC | > 100 µM |  | 
CSc1ccc(Cc2nn(-c3ccccc3)c(=O)c3ccccc23)cc1 | > 100 µM |  | 
Cn1nc(Cc2ccc(Cl)cc2Cl)c2ccccc2c1=O | 1.2 µM | 80.7% | 
COc1cc(Cc2nn(C)c(=O)c3ccccc23)cc(OC)c1OC | > 10 µM | 16.7% | 
Oc1nnc(Cc2ccc(Cl)c(Cl)c2)c2ccccc12 | ≤ 10 µM | 53.8% | 
C=CCn1nc(Cc2ccc(OC)c(OC)c2)c2ccccc2c1=O | 9.8 µM |  | 
COc1ccc(Cc2nn(-c3ccc(Br)cc3)c(=O)c3ccccc23)cc1OC | > 100 µM |  | 
C=CCn1nc(Cc2ccc(Cl)cc2)c2ccccc2c1=O | 2.6 µM |  | pD'2 [3]: 5.4; inhibition [5]: 16.9%; inhibition [6]: 70.4%; EC50 [7]: 4.4 µM
CSc1ccc(Cc2nn(C(C)(C)C)c(=O)c3ccccc23)cc1 | > 100 µM |  | 
COc1ccc(Cc2nnc(O)c3ccccc23)cc1OC | 3.7 µM | 83.8% | 
Cn1nc(Cc2ccc3ccccc3c2)c2ccccc2c1=O | > 10 µM | 44.6% | 
CCCCn1nc(Cc2ccc(Cl)cc2)c2ccccc2c1=O | > 100 µM |  | 
Cn1nc(Cc2ccc(Cl)cc2)c2ccccc2c1=O | 0.43 µM | 99.3% | pD'2 [3]: 6.1; pD'2 [8]: 5.55; pD'2 [9]: 5.4; inhibition [5]: 61.5%; inhibition [6]: 95.4%; EC50 [7]: 0.81 µM
CCCCn1nc(Cc2ccc(SC)cc2)c2ccccc2c1=O | > 100 µM |  | 
CSc1ccc(Cc2nnc(O)c3ccccc23)cc1 |  | 66% | 
CSc1ccc(Cc2nn(-c3ccc([N+](=O)[O-])cc3)c(=O)c3ccccc23)cc1 | > 100 µM |  | 
O=c1c2ccccc2c(Cc2ccc(Cl)cc2)nn1-c1ccc(Br)cc1 | > 30 µM |  | 
Oc1nnc(Cc2cccc3ccccc23)c2ccccc12 | 4.4 µM | 79.2% | 
CCCCn1nc(Cc2ccc(OC)c(OC)c2)c2ccccc2c1=O | 5.4 µM |  | 
Cn1nc(Cc2ccccc2Cl)c2ccccc2c1=O | 1.4 µM | 84% | 
COc1ccc(Cc2nn(-c3ccccc3)c(=O)c3ccccc23)cc1OC | > 100 µM |  | 
Oc1nnc(Cc2ccc(Cl)cc2)c2ccccc12 |  | 89.9% | pD'2 [3]: 5.4; inhibition [5]: 16.3%; inhibition [6]: 76.3%
